Source: ChEMBL document CHEMBL4411269, “Required Immunoproteasome Subunit Inhibition Profile for Anti-Inflammatory Efficacy and Clinical Candidate KZR-616 ((2 S,3 R)- N-(( S)-3-(Cyclopent-1-en-1-yl)-1-(( R)-2-methyloxiran-2-yl)-1-oxopropan-2-yl)-3-hydroxy-3-(4-methoxyphenyl)-2-(( S)-2-(2-morpholinoacetamido)propanamido)propenamide)” (J Med Chem, 2018)
Active and inactive are the calls of the source. No cut-off for these calls is given here.

Legend:
[1] = Toxicity in Balb/c mouse assessed as change in body weight at 20 mg/kg, iv followed by dosing repeat on day 6, 8, 11, 13 and 15 and co-treated with 5 mg/kg, iv KZR-504 and measured until day 18; format: organism-based; conditions: in vivo
[2] = tested on: PBMC; assay: Antiinflammatory activity in human PBMC assessed as reduction in anti-CD3/CD28 antibody-stimulated IFN-gamma expression at 125 nM preincubated for 1 hr followed by anti-CD3/CD28 antibody stimulation measured after 24 hrs in presence of KZR-504 by ELISA; format: functional, cell-based
Procedure, shortened: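 Healthy-donor PBMC, thawed from cryopreservation, 250 000 cells/well in RPMI 1640/5% FBS. Pretreated 1 h at 37 °C with compound alone or combined (0.1% DMSO final), washed 4 times, then stimulated 24 h with anti-CD3 and anti-CD28 antibodies. TNFα and IFNγ in supernatants by electrochemiluminescent ELISA; expressed relative to DMSO-treated controls (n = 6).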

[3] = Clearance in Balb/c mouse at 2 mg/kg, iv; format: ADME, organism-based; conditions: in vivo
Procedure, shortened: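 Female BALB/c mice aged 7−8 weeks, given 2 mg/kg iv in 25% PEG300/WFI. Cardiac blood taken at 2, 5, 10, 20, 30, 60 and 120 min postdose into sodium heparin and processed to plasma (n = 3/time point). Proteins precipitated with acetonitrile; drug measured by LC−MS/MS. Noncompartmental analysis of mean concentrations at nominal times and target doses.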

[4] = tested on: PBMC; assay: Antiinflammatory activity in human PBMC assessed as reduction in LPS-stimulated p40 subunit of […] expression at 125 nM preincubated for 1 hr followed by LPS stimulation measured after 24 hrs by ELISA; format: functional, cell-based
Procedure, shortened: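 Cryopreserved healthy-donor PBMC in RPMI 1640 with 5% heat-inactivated FBS, 250 000 cells/well. Compound (0.1% DMSO final) for 1 h at 37 °C, 5% CO2, then 4 washes with medium. Stimulated with 1 μg/mL LPS for 24 h; supernatant TNFα, IL-6 and IL-12/23p40 by electrochemiluminescent immunoassay. Mean level relative to DMSO controls, n = 6.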

[5] = molecular target: T1, Proteasome subunit beta type-9 (Homo sapiens) (UniProt P28065); assay: Inhibition of LMP2 in human PBMC at 125 nM in presence of KZR-504 by ELISA
T1 sequence (whole entry): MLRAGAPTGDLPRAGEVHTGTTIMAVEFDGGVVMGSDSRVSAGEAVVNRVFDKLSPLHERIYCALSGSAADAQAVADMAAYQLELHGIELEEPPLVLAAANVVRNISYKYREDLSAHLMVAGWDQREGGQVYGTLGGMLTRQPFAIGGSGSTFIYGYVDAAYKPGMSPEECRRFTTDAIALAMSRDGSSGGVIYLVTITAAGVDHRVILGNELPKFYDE

[6] = Toxicity in Balb/c mouse assessed as effect on cage-side observations at 20 mg/kg, iv followed by dosing repeat on day 6, 8, 11, 13 and 15 and co-treated with 5 mg/kg, iv KZR-504 and measured until day 18; format: organism-based; conditions: in vivo
[7] = tested on: Mus musculus; assay: In vivo inhibition of LMP7 in Balb/c mouse splenocytes at 20 mg/kg, iv followed by dosing repeat on day 6, 8, 11, 13 and 15 and measured on 1 hr post last dose; format: functional, organism-based
Procedure, shortened: (§1)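 BALB/c mice dosed iv bolus in 10% sulfobutyl ether−β-cyclodextrin/10 mM sodium citrate pH 3.5; tissues taken 1 h after administration. Splenocytes strained and red cells lysed; kidney frozen, then bead-homogenized. Hypotonic lysate (20 mM Tris pH 8, 5 mM EDTA) at 1 mg/mL (spleen) or 5 mg/mL (kidney) run in the ProCISE active-site ELISA. Background-subtracted, protein-normalized activity relative to vehicle animals; n = 3.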

[8] = Toxicity in Balb/c mouse assessed as change in body weight at 20 mg/kg, iv followed by dosing repeat on day 6, 8, 11, 13 and 15 and measured until day 18; format: organism-based; conditions: in vivo
[9] = tested on: Mus musculus; assay: In vivo inhibition of LMP2 in Balb/c mouse splenocytes at 20 mg/kg, iv followed by dosing repeat on day 6, 8, 11, 13 and 15 and co-treated with 5 mg/kg, iv KZR-504 and measured on 1 hr post last dose; format: functional, organism-based; procedure, shortened: as §1
[10] = tested on: Mus musculus; assay: In vivo inhibition of proteosome beta 5 in Balb/c mouse kidney at 20 mg/kg, iv followed by dosing repeat on day 6, 8, 11, 13 and 15 and measured on 1 hr post last dose; format: functional, organism-based; procedure, shortened: as §1
[11] = tested on: Mus musculus; assay: In vivo inhibition of MECL-1 in Balb/c mouse splenocytes at 20 mg/kg, iv followed by dosing repeat on day 6, 8, 11, 13 and 15 and co-treated with 5 mg/kg, iv KZR-504 and measured on 1 hr post last dose; format: functional, organism-based; procedure, shortened: as §1
[12] = species on record: Mus musculus; assay: Selectivity ratio of IC50 for proteosome beta 5 in mouse A20 cells to IC50 for LMP7 in mouse A20 cells; format: cell-based
Procedure, shortened: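 Mouse A20 B-cell lymphoma cell lysate (1 mg/mL, hypotonic 20 mM Tris pH 8, 5 mM EDTA) treated with serially diluted compound for 1 h at 25 °C. Then 5 μM biotinylated active-site probe for 2 h at 25 °C, guanidine denaturation and streptavidin bead capture. Subunit-specific antibody and HRP chemiluminescence, signal normalized to protein, IC50 from percent activity versus DMSO controls.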

[13] = tested on: Mus musculus; assay: In vivo inhibition of proteosome beta 5 in Balb/c mouse kidney at 20 mg/kg, iv followed by dosing repeat on day 6, 8, 11, 13 and 15 and co-treated with 5 mg/kg, iv KZR-504 and measured on 1 hr post last dose; format: functional, organism-based; procedure, shortened: as §1
[14] = tested on: Mus musculus; assay: Antiarthritic activity in type 2 collagen antibody/LPS induced Balb/c mouse assessed as reduction in disease burden at 5 mg/kg, iv followed by dosing repeat on day 6, 8, 11, 13 and 15 and measured until day 18; format: functional, organism-based
Procedure, shortened: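 CAIA in 7−8 week old female BALB/c mice on breeder chow. Induced with 1.75 mg of a 5-antibody anti-type II collagen cocktail iv on day 0, then 25 μg LPS ip on day 3. Dosed as single iv boluses in 10% (w/v) sulfobutyl ether−β-cyclodextrin/10 mM sodium citrate (pH 3.5); vehicle-treated group included.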

[15] = Selectivity ratio of IC50 for MECL1 in mouse A20 cells to IC50 for MECL1 in human MOLT4 cells; format: cell-based

In the case of COc1ccc(C[C@H](NC(=O)[C@@H](C)NC(=O)[C@H]2CC[C@H](O)CC2)C(=O)N[C@@H](CC2=CCCC2)C(=O)[C@@]2(C)CO2)cc1, the Activity [1] is reported as “Non-Toxic”, the Activity [2] is reported as “Active” and the clearance [3] is reported as > 73 mL/min/kg. The Activity [4] was “Active”, the inhibition [5] was “Active” and the Activity [6] was “Non-Toxic”. For the same molecule, the inhibition [7] was “Active”, the Activity [8] was “Non-Toxic” and the inhibition [9] was “Active”. The inhibition [10] was “Active”, the inhibition [11] was “Active” and the Ratio IC50 [12] was 7. For the same molecule, the inhibition [13] was “Active”.
For COc1ccc([C@@H](O)[C@H](NC(=O)[C@H](C)NC(=O)CN2CCOCC2)C(=O)N[C@@H](CC2=CCCC2)C(=O)[C@@]2(C)CO2)cc1 [ZETOMIPZOMIB], the Activity [14] was “Active”.
Work on Cc1ccc(CC[C@H](NC(=O)[C@H](Cc2ccccc2)NC(=O)[C@H](CC(C)C)NC(=O)CN2CCCCCC2)C(=O)[C@@]2(C)CO2)cc1 yielded a Ratio IC50 [15] of 4.
